Active and inactive are the calls of the source. The rule behind the calls is not given here.
Key:
MDA-MB-435 = test: Growth inhibition of human MDA-MB-435 cells assessed as cell growth at 10^-5 M after 48 hrs by sulforhodamine B assay; format: functional; details: MDA-MB-435, 48 h, read-out: Activity
Method in brief: (§1)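 NCI-60 single high-dose screen run under the NCI protocol. Cells were incubated with compound at 10^-5 M for 48 h. The end point was determined by sulforhodamine B protein staining. Results are reported as percent growth of treated cells relative to untreated control cells.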

SNB-19 = test: Growth inhibition of human SNB19 cells assessed as cell growth at 10^-5 M after 48 hrs by sulforhodamine B assay; format: functional; details: SNB-19, 48 h, read-out: Activity
Method in brief: (§2)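 NCI 60-cell panel single-dose screen under the NCI protocol. Cells are exposed to compound at one concentration (10^-5 M) for 48 h. The end point is protein staining with sulforhodamine B. Each line is reported as percent growth of treated cells relative to untreated control cells.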

MDA-MB-231 = test: Growth inhibition of human MDA-MB-231 cells assessed as cell growth at 10^-5 M after 48 hrs by sulforhodamine B assay; format: functional; details: MDA-MB-231, 48 h, read-out: Activity; method in brief: as §1
PC-3 = test: Growth inhibition of human PC3 cells assessed as cell growth at 10^-5 M after 48 hrs by sulforhodamine B assay; format: functional; details: PC-3, 48 h, read-out: Activity; method in brief: as §1
TK-10 = test: Growth inhibition of human TK10 cells assessed as cell growth at 10^-5 M after 48 hrs by sulforhodamine B assay; format: functional; details: TK-10, 48 h, read-out: Activity; method in brief: as §2
SK-OV-3 = test: Growth inhibition of human SKOV3 cells assessed as cell growth at 10^-5 M after 48 hrs by sulforhodamine B assay; format: functional; details: SK-OV-3, 48 h, read-out: Activity; method in brief: as §2
SF-295 = test: Growth inhibition of human SF295 cells assessed as cell growth at 10^-5 M after 48 hrs by sulforhodamine B assay; format: functional; details: SF-295, 48 h, read-out: Activity; method in brief: as §1
NCI-H460 = test: Growth inhibition of human NCI-H460 cells assessed as cell growth at 10^-5 M after 48 hrs by sulforhodamine B assay; format: functional; details: NCI-H460, 48 h, read-out: Activity; method in brief: as §1
CAKI-1 = test: Growth inhibition of human Caki1 cells assessed as cell growth at 10^-5 M after 48 hrs by sulforhodamine B assay; format: functional; details: CAKI-1, 48 h, read-out: Activity
Method in brief: (§3)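 NCI 60-cell panel single high-dose screen: compound applied at 10^-5 M for 48 h, endpoint by sulforhodamine B protein-binding dye. Values reported as growth percent of treated cells relative to untreated control cells.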

T47D = test: Growth inhibition of human T47D cells assessed as cell growth at 10^-5 M after 48 hrs by sulforhodamine B assay; format: functional; details: read-out: Activity; method in brief: as §2
HCT-116 = test: Growth inhibition of human HCT116 cells assessed as cell growth at 10^-5 M after 48 hrs by sulforhodamine B assay; format: functional; details: HCT-116, 48 h, read-out: Activity; method in brief: as §3
UACC-257 = test: Growth inhibition of human UACC257 cells assessed as cell growth at 10^-5 M after 48 hrs by sulforhodamine B assay; format: functional; details: UACC-257, 48 h, read-out: Activity; method in brief: as §2
HOP-92 = test: Growth inhibition of human HOP92 cells assessed as cell growth at 10^-5 M after 48 hrs by sulforhodamine B assay; format: functional; details: HOP-92, 48 h, read-out: Activity; method in brief: as §3
NCI/ADR-RES = test: Growth inhibition of human NCI/ADR-RES cells assessed as cell growth at 10^-5 M after 48 hrs by sulforhodamine B assay; format: functional; details: read-out: Activity; method in brief: as §1
RXF 393 = test: Growth inhibition of human RXF393 cells assessed as cell growth at 10^-5 M after 48 hrs by sulforhodamine B assay; format: functional; details: RXF 393, 48 h, read-out: Activity; method in brief: as §1
NCI-H226 = test: Growth inhibition of human NCI-H226 cells assessed as cell growth at 10^-5 M after 48 hrs by sulforhodamine B assay; format: functional; details: NCI-H226, 48 h, read-out: Activity; method in brief: as §1
Nakaseomyces glabratus = test: Antifungal activity against Candida glabrata assessed as zone of inhibition at 5 uL and 28 degC after 36 hrs by disk diffusion method; format: functional
Method in brief: (§4)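 Agar disc diffusion with the test compound applied as a 1% (w/v) DMSO solution. Yeasts were grown on AC agar and Aspergillus niger on potato dextrose broth agar, each strain spread evenly. Plates were covered and kept 36 h at 28 °C, and the inhibition zone diameter was read in mm. Clotrimazole served as reference.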

SF-268 = test: Growth inhibition of human SF268 cells assessed as cell growth at 10^-5 M after 48 hrs by sulforhodamine B assay; format: functional; details: SF-268, 48 h, read-out: Activity; method in brief: as §1
HT-29 = test: Growth inhibition of human HT-29 cells assessed as cell growth at 10^-5 M after 48 hrs by sulforhodamine B assay; format: functional; details: HT-29, 48 h, read-out: Activity; method in brief: as §3
M14 = test: Growth inhibition of human M14 cells assessed as cell growth at 10^-5 M after 48 hrs by sulforhodamine B assay; format: functional; details: M14, 48 h, read-out: Activity; method in brief: as §1
UO-31 = test: Growth inhibition of human UO31 cells assessed as cell growth at 10^-5 M after 48 hrs by sulforhodamine B assay; format: functional; details: UO-31, 48 h, read-out: Activity; method in brief: as §2
[1] = Growth inhibition of human Hs 578T cells assessed as cell growth at 10^-5 M after 48 hrs by sulforhodamine B assay; format: functional; details: read-out: Activity; method in brief: as §3
Streptococcus entericus = test: Antibacterial activity against Streptococcus entericus assessed as zone of inhibition at 5 uL and 32 degC after 36 hrs by disk diffusion method; format: functional
Method in brief: (§5)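 Disc diffusion on AC agar, each strain spread evenly over the medium; test compounds given as 1% (w/v) DMSO solutions. Plates covered and incubated 36 h at 32 °C, then the diameter of the zone of inhibited growth measured in mm. Tetracycline served as antibacterial reference.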

HL-60 = test: Cytotoxicity against human HL60 cells after 24 hrs by MTT assay; format: functional, cell-based; details: HL-60, 24 h
Method in brief: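 HL-60 cells kept in RPMI 1640 with 10% FBS, no antibiotics, 37 °C, humidified 5% CO2. Cells (9 × 10^5 cells/mL) exposed to compound in 96-well plates for 24 h at 37 °C. MTT in PBS (5 mg/mL) added for 2 h, then DMSO, shaken 1 h and read photometrically. IC50 determined; cisplatin reference.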

Yarrowia lipolytica = test: Antifungal activity against Yarrowia lipolytica assessed as zone of inhibition at 5 uL and 28 degC after 36 hrs by disk diffusion method; format: functional; method in brief: as §4
Escherichia coli = test: Antibacterial activity against Escherichia coli assessed as zone of inhibition at 5 uL and 32 degC after 36 hrs by disk diffusion method; format: functional; method in brief: as §5
Staphylococcus equorum = test: Antibacterial activity against Staphylococcus equorum assessed as zone of inhibition at 5 uL and 32 degC after 36 hrs at by disk diffusion method; format: functional; method in brief: as §5
OVCAR-5 = test: Growth inhibition of human OVCAR5 cells assessed as cell growth at 10^-5 M after 48 hrs by sulforhodamine B assay; format: functional; details: OVCAR-5, 48 h, read-out: Activity; method in brief: as §1
RPMI-8226 = test: Growth inhibition of human RPMI8226 cells assessed as cell growth at 10^-5 M after 48 hrs by sulforhodamine B assay; format: functional; details: RPMI-8226, 48 h, read-out: Activity; method in brief: as §1

SMILES: CC(C)CCC[C@@H](C)[C@H]1CC[C@H]2[C@@H]3CCN4C(=O)CCC(=O)N4[C@@H]3CC[C@]12C
- growth at 10 µM (MDA-MB-435): 97.7%
- growth at 10 µM (SNB-19): 162%
- growth at 10 µM (MDA-MB-231): 98.2%
- growth at 10 µM (PC-3): 70.5%
- growth at 10 µM (TK-10): 108%
- growth at 10 µM (SK-OV-3): 99.3%
- growth at 10 µM (SF-295): 88.6%
- growth at 10 µM (NCI-H460): 107%
- growth at 10 µM (CAKI-1): 73.5%
- growth at 10 µM (T47D): 64.4%
- growth at 10 µM (HCT-116): 95%
- growth at 10 µM (UACC-257): 76.2%
- growth at 10 µM (HOP-92): 77.5%
- growth at 10 µM (NCI/ADR-RES): 94.6%
- growth at 10 µM (RXF 393): 102%
- growth at 10 µM (NCI-H226): 90.3%
- diameter of the inhibition zone (DIZ) (Nakaseomyces glabratus): inactive
- growth at 10 µM (SF-268): 74.5%
- growth at 10 µM (HT-29): 87.9%
- growth at 10 µM (M14): 90.5%
- growth at 10 µM (UO-31): 76.3%
- growth at 10 µM [1]: 97%
- diameter of the inhibition zone (DIZ) (Streptococcus entericus): 10 mm
- IC50 (HL-60): 30000 nM
- diameter of the inhibition zone (DIZ) (Yarrowia lipolytica): 15 mm
- diameter of the inhibition zone (DIZ) (Escherichia coli): 11 mm
- diameter of the inhibition zone (DIZ) (Staphylococcus equorum): 9 mm
- growth at 10 µM (OVCAR-5): 91.5%
- growth at 10 µM (RPMI-8226): 56.6%

SMILES: CC(C)CCC[C@@H](C)[C@H]1CC[C@H]2C3=CCn4c(=O)ccc(=O)n4[C@@H]3CC[C@]12C
- growth at 10 µM (MDA-MB-435): -57.4%
- growth at 10 µM (SNB-19): -100%
- growth at 10 µM (MDA-MB-231): -89.2%
- growth at 10 µM (PC-3): -85.5%
- growth at 10 µM (TK-10): -83.1%
- growth at 10 µM (SK-OV-3): -100%
- growth at 10 µM (SF-295): -99.5%
- growth at 10 µM (NCI-H460): -89.9%
- growth at 10 µM (CAKI-1): -91.6%
- growth at 10 µM (T47D): -75.2%
- growth at 10 µM (HCT-116): -44.6%
- growth at 10 µM (UACC-257): -97.5%
- growth at 10 µM (HOP-92): -94%
- growth at 10 µM (NCI/ADR-RES): -28.8%
- growth at 10 µM (RXF 393): -76%
- growth at 10 µM (NCI-H226): -91.8%
- diameter of the inhibition zone (DIZ) (Nakaseomyces glabratus): 8 mm
- growth at 10 µM (SF-268): -92.3%
- growth at 10 µM (HT-29): -97.5%
- growth at 10 µM (M14): -87.1%
- growth at 10 µM (UO-31): -88.5%
- growth at 10 µM [1]: -12.2%
- diameter of the inhibition zone (DIZ) (Streptococcus entericus): 7 mm
- IC50 (HL-60): 30 nM
- diameter of the inhibition zone (DIZ) (Yarrowia lipolytica): 7 mm
- diameter of the inhibition zone (DIZ) (Escherichia coli): inactive
- diameter of the inhibition zone (DIZ) (Staphylococcus equorum): inactive
- growth at 10 µM (OVCAR-5): -84.3%
- growth at 10 µM (RPMI-8226): -41.5%

SMILES: CC(C)CCC[C@@H](C)[C@H]1CC[C@H]2C3=CC[C@@H]4C(=O)C=CC(=O)[C@@H]4[C@@H]3CC[C@]12C
- growth at 10 µM (MDA-MB-435): -16.4%
- growth at 10 µM (SNB-19): 7.34%
- growth at 10 µM (MDA-MB-231): 28.6%
- growth at 10 µM (PC-3): 9.01%
- growth at 10 µM (TK-10): -36.6%
- growth at 10 µM (SK-OV-3): 10.5%
- growth at 10 µM (SF-295): -25.6%
- growth at 10 µM (NCI-H460): 2.88%
- growth at 10 µM (CAKI-1): -56.3%
- growth at 10 µM (T47D): -18.9%
- growth at 10 µM (HCT-116): 3.29%
- growth at 10 µM (UACC-257): 28.7%
- growth at 10 µM (HOP-92): -28.9%
- growth at 10 µM (NCI/ADR-RES): 7.87%
- growth at 10 µM (RXF 393): -66.6%
- growth at 10 µM (NCI-H226): 42%
- diameter of the inhibition zone (DIZ) (Nakaseomyces glabratus): inactive
- growth at 10 µM (SF-268): -61.2%
- growth at 10 µM (HT-29): 7.56%
- growth at 10 µM (M14): 5.05%
- growth at 10 µM (UO-31): -67.9%
- growth at 10 µM [1]: 8.12%
- diameter of the inhibition zone (DIZ) (Streptococcus entericus): inactive
- IC50 (HL-60): 700 nM
- diameter of the inhibition zone (DIZ) (Yarrowia lipolytica): inactive
- diameter of the inhibition zone (DIZ) (Escherichia coli): inactive
- diameter of the inhibition zone (DIZ) (Staphylococcus equorum): inactive
- growth at 10 µM (OVCAR-5): 7.74%
- growth at 10 µM (RPMI-8226): 8.72%

From ChEMBL document CHEMBL1806372, “Cytotoxic ring A-modified steroid analogues derived from Grundmann's ketone” (Eur J Med Chem, 2011)
